Results gathered from unrelated publications.
Protocols differ between the studies behind these lines.
Target: Protein kinase C iota type (PRKCI, Homo sapiens, UniProt P41743)
One construct used (P41743 1-596): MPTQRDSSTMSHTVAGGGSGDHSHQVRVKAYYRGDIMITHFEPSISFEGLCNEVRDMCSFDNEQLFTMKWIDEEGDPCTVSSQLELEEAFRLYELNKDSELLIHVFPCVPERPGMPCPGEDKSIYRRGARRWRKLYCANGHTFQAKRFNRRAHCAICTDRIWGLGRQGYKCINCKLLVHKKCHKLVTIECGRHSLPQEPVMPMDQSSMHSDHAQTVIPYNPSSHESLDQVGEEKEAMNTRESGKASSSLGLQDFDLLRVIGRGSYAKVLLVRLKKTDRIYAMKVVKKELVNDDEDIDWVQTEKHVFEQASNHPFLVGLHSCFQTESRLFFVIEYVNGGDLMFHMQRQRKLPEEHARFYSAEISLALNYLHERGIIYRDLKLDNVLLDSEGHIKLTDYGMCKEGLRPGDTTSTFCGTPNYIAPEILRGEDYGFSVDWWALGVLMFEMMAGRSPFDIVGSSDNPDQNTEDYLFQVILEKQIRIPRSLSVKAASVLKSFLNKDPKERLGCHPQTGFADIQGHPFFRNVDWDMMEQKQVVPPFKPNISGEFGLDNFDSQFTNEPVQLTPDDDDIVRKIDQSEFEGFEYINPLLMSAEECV

SMILES	observed	mode	method	tested at	setting	endpoint	result
CO[C@@H]1[C@H](N(C)C(=O)c2ccccc2)C[C@H]2O[C@]1(C)n1c3ccccc3c3c4c(c5c6ccccc6n2c5c31)C(=O)NC4	enzyme activity	inhibitor		1 µM		inhibition	43%
C1=C/COCc2cc(ccc2OCCN2CCCC2)Nc2nccc(n2)-c2cccc(c2)COC/1	binding			0.1 µM		remaining binding	95%
CC(C)S(=O)(=O)c1ccc2nccc(Nc3ccc4sc(C5CCCC5)nc4c3)c2c1	enzyme activity	inhibitor		1 µM		activity vs control	107%
CN1CCN(C(=O)c2ccc(NC(=O)Nc3ccc(N(C)c4ccnc(Nc5ccc(CS(C)(=O)=O)cc5)n4)cc3)cc2)CC1	binding			1 µM		remaining binding	74%
CC#CC(=O)N1CCC[C@H]1c1nc(-c2ccc(C(=O)Nc3ccccn3)cc2)c2c(N)nccn12	enzyme activity	inhibitor		1 µM		inhibition	0%
COc1ccc2[nH]c3c4[nH]c5ccc(OC)cc5c4c4c(c3c2c1)C(=O)NC4=O	binding			1 µM		remaining binding	63%
Cc1cc(O)c(-c2ccc([C@@H](C)CN(C)C)cc2)c2c1[nH]c(=O)c1sccc12	cell-free assay	inhibitor		0.1 µM	lysate	inhibition	7.26%
CCCCC(=O)Nc1ccc(-c2ccc3ncn(CCC)c(=O)c3c2)cn1	binding		competition with immobilised ligand	0.5 µM		remaining binding	91%
